# KCNK3 block: human KCNK3 channel inhibitors, primary screen, CHO cells, FluxOR thallium flux, B-score. Potassium channel subfamily K member 3 (Homo sapiens), O14649. FluxOR fluorescence; active compounds read low. B-score at 10 µM. actives 0.84% (n = 340,000). AID 602410, 2012;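 active means B-score under library mean minus 4 SD, starting fluorescence ratio at most library mean plus 5 SD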;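 further: more negative B-score means stronger inhibition of thallium flux through KCNK3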
# KCNK9 block: KCNK9 potassium channel inhibitors, primary screen, HEK293 cells, thallium flux | B-score at 10 µM | Potassium channel subfamily K member 9 (Homo sapiens), Q9NPC2 | FluxOR thallium flux fluorescence; active compounds read low | actives 1.2% (n = 310,000);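 active means ratio B-score over 3 SD below the library mean, with starting fluorescence within 5 SD of its mean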;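 further: negative B-score means less thallium flux so channel inhibition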
# KCNQ1 pot: potentiators or activators of KCNQ1 channel, primary screen, cell-based, thallium flux, high-throughput | CHO-K1 KCNQ1, thallium flux FluxOR fluorescence; active compounds read high | Potassium voltage-gated channel subfamily KQT member 1 (Homo sapiens), P51787 | B-score at 10 µM | actives 0.35% (n = 310,000);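 active means fluorescence ratio B-score, a plate-corrected score, at least three library SD, with initial intensity B-score within 5 SD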
# Target sequence (P51787 whole entry, looked up): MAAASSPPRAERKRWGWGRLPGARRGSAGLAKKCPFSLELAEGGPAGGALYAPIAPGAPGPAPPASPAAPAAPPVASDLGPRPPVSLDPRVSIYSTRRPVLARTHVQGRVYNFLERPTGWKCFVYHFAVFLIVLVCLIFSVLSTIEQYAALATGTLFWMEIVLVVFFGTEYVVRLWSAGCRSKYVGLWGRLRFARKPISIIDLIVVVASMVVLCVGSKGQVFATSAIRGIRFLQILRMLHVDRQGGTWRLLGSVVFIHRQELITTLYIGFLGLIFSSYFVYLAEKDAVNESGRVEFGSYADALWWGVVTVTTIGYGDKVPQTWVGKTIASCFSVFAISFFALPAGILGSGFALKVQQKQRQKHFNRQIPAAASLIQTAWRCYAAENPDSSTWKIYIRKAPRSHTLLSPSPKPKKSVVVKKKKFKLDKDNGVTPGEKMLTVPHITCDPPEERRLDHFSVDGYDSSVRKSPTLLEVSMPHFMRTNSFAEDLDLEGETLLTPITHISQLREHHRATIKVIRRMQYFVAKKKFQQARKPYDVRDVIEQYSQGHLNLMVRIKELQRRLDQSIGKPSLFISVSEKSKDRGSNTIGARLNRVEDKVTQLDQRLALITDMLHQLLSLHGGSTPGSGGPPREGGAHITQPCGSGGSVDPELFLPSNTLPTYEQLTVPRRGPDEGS
#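 assay system = KCNQ1-transfected CHO-K1 cells | medium = assay buffer with matched DMSO | probe or stimulus = depolarizing K+/Tl+ stimulus, K2SO4 and Tl2SO4 each 12.5 mM in 5x stock | dosing = single dose | incubation = dye 90 min, compound 20 min, room temperature | detection = kinetic FluxOR fluorescence, 10 s baseline plus 110 s post-stimulus | evaluation = ratio B score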
# KCNQ1 block: inhibitors of human KCNQ1 channel, primary screen, cell-based, thallium flux, high-throughput; Potassium voltage-gated channel subfamily KQT member 1 (Homo sapiens), P51787; CHO-K1 KCNQ1, FluxOR thallium flux fluorescence; active compounds read high; B-score at 10 µM; actives 1.3% (n = 310,000);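 active means compounds whose thallium flux B-score, printed positive for inhibition, exceeds three library SD while starting fluorescence stays within three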;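 further: channel opened by potassium depolarization with thallium stimulus after 20 min compound exposure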
# Kir21 block: inhibitors of mouse Kir2.1 inward-rectifier potassium channel; HEK293-Kir2.1, FluxOR thallium flux fluorescence; active compounds read low; Inward rectifier potassium channel 2 (Mus musculus), P35561; B-score at 10 µM; actives 0.85% (n = 310,000);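 active means fluorescence ratio B-score at or below minus 3 SD of library scores, with starting-brightness B-score within 2 SD, cut at about -4.2 in these data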;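 further: channel flux triggered by added potassium and thallium sulfate stimulus; B-score of peak minus minimum fluorescence over baseline after thallium stimulus; more negative B-score means stronger Kir2.1 block with less thallium influx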
# hERG protect: hERG rescue from dofetilide block, primary screen, cell-based, CHO-hERG, FluxOR thallium flux, dofetilide IC70 | actives 0.51% (n = 310,000) | activation (rescue from dofetilide block), less the hit threshold, % at 10 µM | Voltage-gated inwardly rectifying potassium channel KCNH2 (Homo sapiens), Q12809 | dofetilide IC70 present;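 active means activation above the mean of controls blocked by dofetilide plus 5 SD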;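 further: thallium influx through hERG after potassium depolarization seen as dye fluorescence rise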
# KCNK9 inh conf: KCNK9 potassium channel inhibitors, confirmation, HEK293 cells, thallium flux, duplicate. shares compounds with KCNK9 block. FluxOR thallium flux fluorescence. actives 43% (n = 4,900). inhibition, % at 10 µM. AID 492992, 2010;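 active means thallium signal inhibited by more than 5 SD of the compound-free buffer control wells, on both duplicate plates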;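 further: 0% = assay buffer control wells without compound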
# Kir21 sel: mouse Kir2.1 channel inhibition, confirmation, selectivity assay for KCNK9 modulator project, cell-based, HEK293, thallium flux. shares compounds with KCNK9 block. actives 4% (n = 4,900). inhibition, % at 10 µM. Kir2.1 cells, FluxOR thallium flux fluorescence. AID 492993, 2010;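 active means thallium signal drop more than 5 SD beyond the mean of the no-compound control wells, seen in both duplicate plates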;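 further: signal is fluorescence rise after thallium addition divided by baseline fluorescence; plate controls were assay buffer only for no effect and full block by chlorpromazine control for full effect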
# KCNK9 uninduced: thallium flux in non-induced HEK293 cells, confirmation, counter-screen for KCNK9 inhibitor project, cell-based, second counter screen, non-induced KCNK9-HEK293; shares compounds with KCNK9 block; FluxOR thallium flux; inhibition, % at 10 µM; actives 40% (n = 4,900); AID 492997, 2010;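 active means thallium signal drop beyond 5 SD of the untreated control mean, on both duplicate plates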;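 further: plate controls were buffer only IC0 wells for no effect and SID17386958 at its maximal inhibitory level for full effect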
# The depositor's hits bear a star; i = inactive; x = no result given; ! = a repeat was not active. An excerpt weighted towards active compounds, which were near 3.7% of everything screened.
SMILES,KCNK3 block,KCNK9 block,KCNQ1 pot,KCNQ1 block,Kir21 block,hERG protect,KCNK9 inh conf,Kir21 sel,KCNK9 uninduced
O=C(Cc1coc2cc3c(cc12)CCC3)OCc1cc(=O)n2c(n1)sc1ccccc12,i,i,i,i,1.5,-16,i,i,i
CC1CC(C)CN(S(=O)(=O)c2ccc(Oc3ccc([N+](=O)[O-])cc3)cc2)C1 (configuration not stated),i,i,i,i,-0.69,-9,i,i,i
Cc1cc(NC(=O)c2cc(-c3cccs3)nc3ccccc23)no1,i,-9.6*,i,i,0.79,-9,38%*,i,i
Fc1ccccc1N1CCN(C2CCCN(Cc3ccccc3C(F)(F)F)C2)CC1 (configuration not stated),i,i,i,i,0.66,-13,i,i,i
COc1ccccc1C(=O)O/N=C(\N)c1ccccc1Cl,i,i,i,i,0.69,-7,x,x,x
CC1CCCCN1C(=O)CSc1nc2cc3c(cc2c(=O)n1Cc1ccc2c(c1)OCO2)OCO3 (configuration not stated),i,i,i,i,-0.42,-18,i,i,24%*
Cc1ccc(CSc2nnc(SCC(=O)N/N=C/C=C/c3ccccc3[N+](=O)[O-])s2)cc1,i,-15*,i,i,-0.13,-7,64%*,i,30%*
Cc1ccc(Cl)c(N/C=C/C(=O)c2ccccc2)c1,i,-15*,i,i,-0.44,-1,70%*,i,38%*
COc1cc(NC(=O)C2CCCN(S(=O)(=O)c3cccc4nsnc34)C2)cc(OC)c1 (configuration not stated),i,i,i,i,0.27,-8,i,i,i
Cn1c(O)c(C=NCCCCCC(=O)O)c(=O)n(C)c1=O,i,x,x,x,x,x,x,x,x
Cc1ccc(NC(=S)N=Nc2c(O)n(C)c3ccc(S(=O)(=O)N4CCOCC4)cc23)cc1C,i,i,i,i,0.47,-1,x,x,x
CN1CCN(C2=C(Cl)C(=O)C(c3cnc(N4CCCCC4)s3)=C(Cl)C2=O)CC1,i,-17*,i,16*,-1.8,-48,i,i,38%*
O=C(CCSc1ccccc1Cl)Nc1cccc([N+](=O)[O-])c1,i,i,i,i,1.8,-15,i,i,30%*
O=C(Nc1ccc2c(c1)OCO2)c1ccc(Br)c(S(=O)(=O)N2CCCC2)c1,i,-8.7*,i,i,0.54,-6,i,i,i
Cc1ccccc1OCC(O)CN1CCN(CCN2C(=O)c3cccc4cccc(c34)C2=O)CC1 (configuration not stated),i,i,i,i,0.09,-10,i,i,i
CC(C)C[C@@H](CN(N=O)[C@@H](Cc1ccccc1)CN(C)N=O)N(CCc1ccccc1)N=O,i,i,i,i,0.64,-3,x,x,x
O=C(NC1CCCCCC1)c1ccc(Br)o1,i,i,i,i,-0.17,-1,x,x,x
CCC(=O)n1nc(NCc2ccccc2OC)nc1NCc1ccccc1OC,i,i,i,8*,0.69,-12,i,i,i
N#Cc1ccc(-c2cn3c(n2)SCC3)cc1,i,i,i,i,0.01,-2,x,x,x
CC1CCN(C(=O)CSc2ccc(-c3ccc(F)cc3)nn2)CC1,i,i,i,i,1.3,-10,x,x,x
O=c1c(Cc2ccc(F)cc2)c(O)ccn1Cc1cccc(Cl)c1,i,i,i,i,-0.26,-7,x,x,x
NC(=NCCCCCCN=C(N)/N=C(\N)Nc1ccc(Cl)cc1)/N=C(\N)Nc1ccc(Cl)cc1,i,-10*,12*!,i,-0.15,-5,50%*,38%*,i
Cc1cc(NC(=O)CSc2nnc(Cc3ccccc3)o2)no1,i,i,i,i,-2.1,-6,x,x,x
C[C@H](NC(N)=O)C(=O)OCC(=O)Nc1ccc(OC(F)F)cc1,i,i,i,i,1.1,-5,x,x,x
CCOc1ccc(CNC2CCCc3ccccc32)cc1 (configuration not stated),i,i,i,i,-0.05,-6,x,x,x
CSc1ccc(C(=O)C2CCCN(C(=O)c3cc(C)n(C)n3)C2)cc1 (configuration not stated),i,i,i,i,-0.22,-6,i,i,i
CCOc1ccccc1N1CCN(C(=O)C(Sc2ccccc2)c2ccccc2)CC1 (configuration not stated),i,-12*,i,i,0.83,-9,56%*,i,28%*
CCC(C)(C)n1nnnc1C(c1ccc2ncccc2c1)N1CCN(c2nc3ccccc3s2)CC1 (configuration not stated),i,-15*,i,i,0.04,-7,47%*,i,45%*

# Screening data from PubChem.
